Test results published in ChEMBL document CHEMBL1122417, “Synthesis of 3-hydroxy-3-cyclohexylbutyric acid derivatives. 1. Cyclic homologues of 3-hydroxy-3-methylglutaric acid” (1983).

What was measured:
Type in all cases: functional
Rattus norvegicus [1] = organism: Rattus norvegicus; assay: Percent inhibition of [14C]acetate incorporation into CO2, after incubation with rat liver slices at a concentration of 0.005 M
Procedure, shortened: (§1)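 Rat liver slices (250 mg) were incubated with and without compound in 4 mL Krebs-Ringer bicarbonate buffer, pH 7.4, containing 4 mM [2-14C]acetate and flushed with 95% O2-5% CO2. 14C incorporation into CO2, long-chain fatty acids and cholesterol was measured and compared against incubations without compound. Values are arithmetic means of three determinations.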

Rattus norvegicus [2] = organism: Rattus norvegicus; assay: Percent inhibition of [14C]acetate incorporation into cholesterol, after incubation with rat liver slices, at a concentration of 0.005 M; procedure, shortened: as §1
Rattus norvegicus [3] = organism: Rattus norvegicus; assay: Percent inhibition of [14C]acetate incorporation into long-chain fatty acids, after incubation with rat liver slices, at a concentration of 0.005 M; procedure, shortened: as §1
Rattus norvegicus [4] = organism: Rattus norvegicus; assay: Percent inhibition of [14C]-acetate incorporation into CO2, after incubation with rat liver slices at a concentration of 0.0005 M; procedure, shortened: as §1
Rattus norvegicus [5] = organism: Rattus norvegicus; assay: Percent inhibition of [14C]acetate incorporation into cholesterol, after incubation with rat liver slices, at a concentration of 0.0005 M; procedure, shortened: as §1
Rattus norvegicus [6] = organism: Rattus norvegicus; assay: Percent inhibition of [14C]acetate incorporation into long-chain fatty acids, after incubation with rat liver slices, at a concentration of 0.0005 M; procedure, shortened: as §1

| Compound | Inhibition (Rattus norvegicus [1]) | Inhibition (Rattus norvegicus [2]) | Inhibition (Rattus norvegicus [3]) | Inhibition (Rattus norvegicus [4]) | Inhibition (Rattus norvegicus [5]) | Inhibition (Rattus norvegicus [6]) |
| --- | --- | --- | --- | --- | --- | --- |
| CC1(CC(=O)O)OC(=O)[C@@H]2CCCC[C@H]21 (some centres undefined) | 37% | 42% | 67% |  |  |  |
| CCC1(C)OC(=O)c2ccccc21 (centres undefined) | 86% | 99% | 99% | <10% | 22% | 29% |
| CC1(CC(=O)O)OC(=O)C2=C1CCCC2 (centres undefined) | 45% | 63% | 83% |  |  |  |
| CC1(CC(=O)O)OC(=O)c2ccccc21 (centres undefined) | <10% | 48% | 54% |  |  |  |
| CCC1(C)OC(=O)C2=C1CCCC2 (centres undefined) | 63% | 81% | 81% |  |  |  |
| CC1(CC(=O)O)OC(=O)[C@H]2CCCC[C@H]21 (some centres undefined) | 23% | 30% | 34% |  |  |  |
| CC(O)(CC(=O)O)CC(=O)O [MEGLUTOL] | <10% | 12% | <10% |  |  |  |
